≈ marks a conversion by molar mass, not a printed value. Where “and” joins values, the source holds several entries; their conditions need not be identical. Equal entries are not always repeated. Where two headings read alike, the source gives them in different places.
Tests used:
MCF7 cells = assay: MTT cytotoxicity assay, MCF7 cells; type: cell-based, human
Summary of the method: (§1)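 Cells seeded at 4000–7000 per well in 10% FBS medium. Lines were grown at 37°C, 5% CO2: MCF-7, LM3–3, BT-20 and BT-474 in DMEM/10% FBS; MDA-MB-468 in RPMI 1640/5% FBS; SUM159PT in Ham's F-12/5% FBS with insulin and hydrocortisone. At 70–80% confluence, test compound was added at 0.2–1000 nM for 72 h, then MTT. Viability relative to untreated cells; IC50 from Hill-slope fit.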

Percentage of free drug = type: in vitro ADME
[1] = Maximum tolerated dose / tolerability in mice; type: in vivo
AR-PDX tumor cells 118b = assay: Intra-femoral bone metastasis mouse model of prostate cancer; type: in vivo, SCID mice; conditions: 10 mg/kg/day i.p., four weeks; for reduction in femur volume compared to vehicle: CT imaging
Summary of the method: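 1 × 10^5 AR-PDX 118b cells were injected […] into male SCID mice aged 8–9 weeks. Two weeks later, n=9 per group received vehicle or 10 mg/kg/day i.p. for 4 weeks; x-ray imaging every two weeks. Femurs were collected at the end. CT 3D reconstruction was done on 5 femurs per group, plus histology; tumor/femur area ratio. Left femur as negative control.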

[2] = Full pharmacokinetic profile, IV and oral, CD-1 mice; type: in vivo; conditions: male, CD-1, mouse, plasma; for Cmax: po, 10 mg/kg
Summary of the method: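 Male mice, 6 weeks, n=3 per route. Test compound in 20% DMSO, 16% PEG, 4% dextrose in PBS: IV 1 mg/kg (0.5 mg/mL) or oral gavage 10 mg/kg (1 mg/mL). 10 μL blood taken from 2 or 15 min to 48 h. Plasma measured by LC-MS/MS against 0.5–1000 ng/mL calibration standards with four QC levels. Non-compartmental extravascular PK fit.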

[3] = Stability in human plasma; type: in vitro ADME; conditions: Fig S2
Water solubility = type: physicochemical
LNCaP cells = assay: LNCaP xenograft mouse model; type: in vivo, SCID mice
Summary of the method: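 1×10^7 LNCaP cells were implanted subcutaneously on both sides of the back of male SCID mice. Daily 10 mg/kg i.p. dosing or vehicle started 4 weeks after inoculation and ran for 4 weeks. Tumor size (length × width × width/2) measured weekly. Survival endpoint was tumor diameter of 3.0 cm. Ki67, cleaved caspase 3 and CD31 IHC on tumor sections at the end of treatment.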

[4] = test system: mouse primary hepatocytes; assay: MTT cytotoxicity assay, mouse primary hepatocytes; type: cell-based; conditions: for IC50: Mus musculus, Hepatocyte; for toxicity in mouse primary hepatocytes: up to 1000 nM
Summary of the method: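 Primary hepatocytes were isolated by collagenase perfusion from an adult female CD-1 mouse. They were maintained in M199 medium with 10% FBS at 37°C, 5% CO2.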

[5] = test system: seven human cancer cell lines known to overexpress SRC-3; assay: MTT cytotoxicity, panel of seven human cancer cell lines; type: cell-based; conditions: read-out: IC50 values across the cancer cell lines
Summary of the method: as §1

hERG = hERG (Homo sapiens, UniProt Q12809); type: cell-based
[6] = molecular target: DNA-bound ER/SRC-3/P300 complex (Homo sapiens, UniProt Q9Y6Q9); assay: Biotinylated ERE pull-down assay; type: biochemical
Summary of the method: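 Baculovirus-expressed, affinity-purified His-SRC-3-flag was incubated with test compound or vehicle for 30 min on ice, 0.1 μg protein. Then 0.1 μg recombinant ERα and His-p300 and an ERE-containing DNA oligo were added with 1 μM 17-β estradiol for 1 h on ice. The ER complex was pulled down and bound SRC-3 and p300 quantified by western blot.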

[7] = mice; cited from earlier work
MDA-MB-468 cells = assay: Wash-out experiment in MDA-MB-468 cell line; type: cell-based, human; conditions: drug washed out with PBS, total incubation 72 h, MTT
Summary of the method: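 MDA-MB-468 cells were grown in RPMI 1640 with 5% FBS. They were exposed to test compound for varying durations, washed with PBS, and kept in culture to a total of 72 h. Viability was read by MTT, and EC50 and EC90 were derived for each exposure time.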

[8] = test system: 78 targets, including GPCRs, ion channel, receptors, kinase, enzymes and transporters; assay: SafetyScreen panel against 78 targets; conditions: at 10 μM
Summary of the method: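 Commercial off-target safety panel covering GPCR (calcium flux agonist/antagonist, cAMP), ion channel (hERG blocker) and non-kinase enzyme assays. Test compound was screened at 10 μM, with RC50 values determined for interacting targets.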

[9] = test system: prostate cancer PDX organoids; assay: Inhibition assay in prostate cancer PDX organoids; type: cell-based, human; conditions: 2 weeks treatment
Summary of the method: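 Tumors grown in SCID mice were digested with collagenase I and III to single cells. 20000 cells were embedded in collagen gel, set 20 min at 37°C, then cultured overnight at 37°C, 5% CO2. Test compound or vehicle given for 14 days, at least 5 wells per dose. Organoids imaged and counted on day 14; Student t test.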

PANC-1-shSRC-3.1 cells = assay: MTT viability, SRC-3 knock-down cells shSRC-3.1; type: cell-based, human; conditions: PANC-1 shSRC-3.1 and shSRC-3.2 vs control/parental cells
Summary of the method: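 SRC-3 was stably knocked down in PANC-1 cells with lentiviral shRNAs (shSRC-3.1, shSRC-3.2; shCtrl control), and SRC-3 levels were checked by western blot. Cells were treated with varying doses of test compound for 72 h and viability read by MTT. The IC50 of knock-down cells was compared with that of control cells to give the fold change.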

Panc-1-Luc cells = assay: Orthotopic Panc-1 PDAC mouse model; type: in vivo, SCID mice; conditions: 10 mg/kg i.p. once per day, 8 weeks, orthotopic PDAC mice
Summary of the method: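 0.5×10^6 Panc-1-Luc cells were implanted orthotopically in the pancreas of male SCID mice aged 8 weeks. Mice were randomized by luciferase imaging (n=5 per group). From day 8, test compound 10 mg/kg i.p. or vehicle was given daily. Luciferase imaging and body weight were recorded weekly; tumors harvested at day 63.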

[10] = cytotoxicity to MCF7 cells, MTT assay, 72 h, mean of triplicate

Chain of hERG (Q12809 whole entry): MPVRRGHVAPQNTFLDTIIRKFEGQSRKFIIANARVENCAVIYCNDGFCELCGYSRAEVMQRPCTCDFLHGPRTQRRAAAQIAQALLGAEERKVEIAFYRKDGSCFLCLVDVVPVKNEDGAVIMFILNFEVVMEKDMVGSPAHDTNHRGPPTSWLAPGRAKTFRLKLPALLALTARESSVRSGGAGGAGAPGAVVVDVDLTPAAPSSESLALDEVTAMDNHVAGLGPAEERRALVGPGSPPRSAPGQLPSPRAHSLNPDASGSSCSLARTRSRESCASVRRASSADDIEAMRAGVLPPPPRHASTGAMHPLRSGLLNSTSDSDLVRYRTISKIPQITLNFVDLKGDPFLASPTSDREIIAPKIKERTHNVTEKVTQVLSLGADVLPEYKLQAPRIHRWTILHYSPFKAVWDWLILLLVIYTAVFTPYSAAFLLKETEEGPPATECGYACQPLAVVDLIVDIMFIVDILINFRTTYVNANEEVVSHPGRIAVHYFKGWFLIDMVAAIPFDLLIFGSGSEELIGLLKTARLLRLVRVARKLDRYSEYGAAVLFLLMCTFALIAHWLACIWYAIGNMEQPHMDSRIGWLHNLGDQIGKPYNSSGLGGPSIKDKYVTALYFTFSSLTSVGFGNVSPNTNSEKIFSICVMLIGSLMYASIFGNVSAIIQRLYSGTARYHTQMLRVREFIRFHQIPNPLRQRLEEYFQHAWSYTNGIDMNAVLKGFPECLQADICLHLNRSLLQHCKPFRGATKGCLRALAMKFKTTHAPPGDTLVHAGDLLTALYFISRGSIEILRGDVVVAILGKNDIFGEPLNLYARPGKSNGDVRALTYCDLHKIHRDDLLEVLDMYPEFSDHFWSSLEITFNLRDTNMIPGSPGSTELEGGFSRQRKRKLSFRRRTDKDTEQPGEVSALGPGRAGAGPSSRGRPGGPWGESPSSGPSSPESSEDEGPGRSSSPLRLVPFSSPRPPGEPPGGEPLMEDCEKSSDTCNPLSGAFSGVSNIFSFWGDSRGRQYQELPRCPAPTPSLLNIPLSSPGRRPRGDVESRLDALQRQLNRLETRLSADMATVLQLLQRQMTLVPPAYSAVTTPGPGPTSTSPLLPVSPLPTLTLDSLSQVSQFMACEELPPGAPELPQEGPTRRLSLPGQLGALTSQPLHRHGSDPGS
Chain of DNA-bound ER/SRC-3/P300 complex (Q9Y6Q9 whole entry, one chain of several): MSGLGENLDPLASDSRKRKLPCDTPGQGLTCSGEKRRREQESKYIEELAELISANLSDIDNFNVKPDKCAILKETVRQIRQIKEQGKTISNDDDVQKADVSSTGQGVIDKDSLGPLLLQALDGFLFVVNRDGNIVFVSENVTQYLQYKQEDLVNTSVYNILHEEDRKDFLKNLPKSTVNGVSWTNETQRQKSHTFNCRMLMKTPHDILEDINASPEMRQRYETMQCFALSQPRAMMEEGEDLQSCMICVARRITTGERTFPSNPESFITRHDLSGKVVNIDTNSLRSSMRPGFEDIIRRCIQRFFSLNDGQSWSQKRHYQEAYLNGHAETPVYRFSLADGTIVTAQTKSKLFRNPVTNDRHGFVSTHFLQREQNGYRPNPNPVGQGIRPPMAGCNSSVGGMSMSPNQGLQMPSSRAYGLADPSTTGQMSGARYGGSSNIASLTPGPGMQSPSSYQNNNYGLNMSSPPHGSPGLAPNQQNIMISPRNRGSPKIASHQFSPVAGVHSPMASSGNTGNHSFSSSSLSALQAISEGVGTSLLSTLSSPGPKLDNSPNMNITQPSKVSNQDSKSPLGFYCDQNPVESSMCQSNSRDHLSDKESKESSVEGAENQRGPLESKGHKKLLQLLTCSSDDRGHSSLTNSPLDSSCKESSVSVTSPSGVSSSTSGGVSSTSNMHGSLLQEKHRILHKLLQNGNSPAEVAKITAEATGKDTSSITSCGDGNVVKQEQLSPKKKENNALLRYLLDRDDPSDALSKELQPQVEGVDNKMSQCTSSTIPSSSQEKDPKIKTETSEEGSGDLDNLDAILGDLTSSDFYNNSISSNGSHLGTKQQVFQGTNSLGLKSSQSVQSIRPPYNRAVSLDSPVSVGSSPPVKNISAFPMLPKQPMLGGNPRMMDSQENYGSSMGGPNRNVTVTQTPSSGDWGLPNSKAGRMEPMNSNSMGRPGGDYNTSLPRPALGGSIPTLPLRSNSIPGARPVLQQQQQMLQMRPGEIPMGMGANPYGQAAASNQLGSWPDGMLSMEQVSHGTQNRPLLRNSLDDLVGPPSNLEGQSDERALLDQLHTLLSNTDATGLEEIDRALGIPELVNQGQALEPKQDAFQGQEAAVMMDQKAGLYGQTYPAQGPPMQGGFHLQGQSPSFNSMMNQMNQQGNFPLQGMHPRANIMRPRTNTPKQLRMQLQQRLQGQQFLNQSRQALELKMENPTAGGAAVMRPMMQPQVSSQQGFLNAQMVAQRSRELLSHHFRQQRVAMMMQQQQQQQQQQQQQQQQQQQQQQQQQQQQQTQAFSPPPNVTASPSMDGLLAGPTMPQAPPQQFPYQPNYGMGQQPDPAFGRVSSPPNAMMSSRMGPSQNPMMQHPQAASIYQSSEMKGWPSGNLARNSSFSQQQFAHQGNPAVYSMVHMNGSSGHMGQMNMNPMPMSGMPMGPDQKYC

## 1-(1-methyl-1H-benzo[d]imidazol-2-yl)-3-(pyridin-2-yl)-1H-pyrazol-5-ol [compound 12]
MCF7 cells; [10]
  IC50: > 1000 nM

## C/C(=N\Nc1nc2cc(F)c(F)cc2n1C)c1ncccn1 [SI-10, (E)-5,6-difluoro-1-methyl-2-(((E)-1-(pyrimidin-2-yl)ethylidene)hydrazineylidene)-2,3-dihydro-1H-benzo[d]imidazole]
Percentage of free drug
  percentage of free drug: 6.6%
[1]; 50 mg/kg or 100 mg/kg, once per day, 4 weeks
  body weight: did not cause any loss of body weight
[1]; oral administration up to 100 mg/kg (highest dose tested)
  acute tolerability: did not cause appreciable stress
AR-PDX tumor cells 118b
  decrease of ratio of tumor area to femur area: over 50%
  reduction in femur volume compared to vehicle: > 55%
[2]; iv, 1 mg/kg
  AUC(0-t): 0.29 µM·h
[2]
  Cmax: 1140 nM
[3]
  stability in human plasma: excellent stability
Water solubility
  solubility: 22.8 µM (≈ 6.89 µg/mL)
LNCaP cells; 10 mg/kg i.p. once per day, 3.0 cm tumor diameter endpoint
  mouse survival: significantly prolonged
LNCaP cells; IHC at end of treatment, vehicle 2%
  cleaved caspase 3 positive tumor cells: Approximately 10%
LNCaP cells; IHC at end of treatment, vehicle more than 50% positive
  Ki67 positive cells in tumors: significantly lower
[4]
  IC50: > 1000 nM
  toxicity in mouse primary hepatocytes: did not observe any toxicity
[5]
  IC50: 1 to 32 nM
hERG; at 30 μM
  hERG inhibition: did not show appreciable hERG inhibition

## C/C(=N\NC1Oc2ccccc2N1C)c1ccc(F)cn1 (stereo not drawn) [8a, (E)-2-(2-(1-(5-fluoropyridin-2-yl)ethylidene)hydrazineyl)-3-methyl-2,3-dihydrobenzo[d]oxazole]
MCF7 cells; Homo sapiens, MCF7, 72 h
  IC50: > 1000 nM
[6]; at 1.5 μM
  effect on the ER complex: did not affect the ER complex

## C/C(=N\Nc1nc2ccccc2n1C)c1ccccn1 [SI-2]
[7]
  plasma half-life: 1 h and ~ 1 h

## (E)-2-(2-(1-(5-fluoropyridin-2-yl)ethylidene)hydrazineyl)-3-methyl-2,3-dihydrobenzo[d]thiazole [8b]
MCF7 cells; [10]
  IC50: > 1000 nM

## 6-((E)-1-(((E)-5,6-difluoro-1-methyl-1,3-dihydro-2H-benzo[d]imidazol-2-ylidene)hydrazineylidene)ethyl)-N-hydroxynicotinamide [6m]
MCF7 cells; [10]
  IC50: > 1000 nM

## C/C(=N\N=c1/[nH]c2cc(F)c(F)cc2n1C)c1ccc(F)cn1 [SI-12, (E)-5,6-difluoro-2-(((E)-1-(5-fluoropyridin-2-yl)ethylidene)hydrazineylidene)-1-methyl-2,3-dihydro-1H-benzo[d]imidazole]
Percentage of free drug
  percentage of free drug: 2.2%
AR-PDX tumor cells 118b
  decrease of ratio of tumor area to femur area: over 50%
  reduction in femur volume compared to vehicle: > 55%
MDA-MB-468 cells
  treatment time sufficient to achieve maximal cytotoxicity: 3 to 6 h
[8]
  interactions with other targets of the panel: minimal
[6]; at 0.15 μM, SRC-3 protein 0.13 μM
  recruitment of SRC-3 and p300 in the ER complex: significantly decreased
[9]
  formation and growth of organoids: effectively suppressed
[2]; iv, 1 mg/kg
  AUC(0-t): 2.31 µM·h
  half-life: 22 h
[2]
  Cmax: 2740 nM
PANC-1-shSRC-3.1 cells
  fold reduction of potency in SRC-3 knock-down cells vs control cells: approximately 5 fold
PANC-1-shSRC-3.1 cells; listed as SI-12 (6c)
  fold reduction of potency in SRC-3 knock-down cells vs control cells: 4.7 ~5.8 fold
[3]
  stability in human plasma: excellent stability
Water solubility
  solubility: 3.8 µM (≈ 1.21 µg/mL)
[4]
  IC50: > 1000 nM
  toxicity in mouse primary hepatocytes: did not observe any toxicity
Panc-1-Luc cells
  body weight: did not cause any mice body weight change
hERG; at 10 μM
  hERG inhibition: moderate hERG inhibition

## methyl 6-((E)-1-(((E)-5,6-dichloro-1-methyl-1,3-dihydro-2H-benzo[d]imidazol-2-ylidene)hydrazineylidene)ethyl)nicotinate [6f]
MCF7 cells; [10]
  IC50: 2.9 nM

## 6-((E)-1-(((E)-5,6-dichloro-1-methyl-1,3-dihydro-2H-benzo[d]imidazol-2-ylidene)hydrazineylidene)ethyl)nicotinamide [6g]
MCF7 cells; [10]
  IC50: 2.7 nM

— publication PMC11105966 (Journal of medicinal chemistry, 2024)
